Assay outcomes (PubChem BioAssay)
Rtt109 Vps75 = inhibitors of Candida albicans Rtt109/Vps75 histone acetyltransferase | purified Rtt109/Vps75, ThioGlo CoA-SH fluorescence, 4 h | inhibition, % at 34.9 µM | hit rate 0.16% among 330,000;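 active = inhibition of at least 50% in every replicate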
SR-BI uptake up = activators of SR-BI mediated HDL lipid uptake; CHO ldlA[mSR-BI] cells, DiI-HDL uptake fluorescence, 3 h; 100 = double the neutral-control signal; AID 504775; hit rate 0.096% among 320,000; activation, % at 12.5 µM;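 active = mean replicate activation of at least 60% and every replicate at or above 60%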;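 also: 0% = median plate neutral-control signal and 100% = twice that signal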
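Material: SR-BI-overexpressing, LDLR-lacking CHO cells; schedule: compound exposure 3 h, 37 °C; reagent: DiI-labelled HDL at 10 µg/mL final; technique: bottom-read fluorescence, 550/595 nm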
Glyco luc inh = N-linked glycosylation inhibition | D54 ERlucT glycosylation luciferase reporter, 24 h; percent of 100 nM tunicamycin response | reporter increase, % at 12.5 µM | hit rate 0.23% among 360,000;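 active = mean luciferase reporter signal, scaled so untreated is 0 and the glycosylation-blocking control 100, at or above a set limit in every replicate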;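 also: luciferase carries N-glycosylation sites so blocking glycosylation raises the light; 0% = median of neutral control wells and 100% = median of 100 nM tunicamycin wells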
PglD DTNB = inhibitors of Campylobacter jejuni PglD acetyltransferase. purified PglD enzyme, DTNB colorimetric CoA detection. inhibition, % at 12.5 µM. hit rate 0.098% among 360,000; in the data active = inhibition above about 16%, passing the limit was not always enough
SR-BI DiI inh = mouse SR-BI HDL lipid transfer inhibition; Q61009; ldlA[mSR-BI] CHO cells, DiI-HDL uptake fluorescence, 3 h; inhibition, % at 12.5 µM; hit rate 0.96% among 320,000; AID 488896;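 active = mean replicate inhibition of at least 70% and a set share of replicates each scoring 70 or more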;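 also: 0% = median of neutral control wells and 100% = median of positive control wells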
Target sequence (Q61009 whole entry, looked up): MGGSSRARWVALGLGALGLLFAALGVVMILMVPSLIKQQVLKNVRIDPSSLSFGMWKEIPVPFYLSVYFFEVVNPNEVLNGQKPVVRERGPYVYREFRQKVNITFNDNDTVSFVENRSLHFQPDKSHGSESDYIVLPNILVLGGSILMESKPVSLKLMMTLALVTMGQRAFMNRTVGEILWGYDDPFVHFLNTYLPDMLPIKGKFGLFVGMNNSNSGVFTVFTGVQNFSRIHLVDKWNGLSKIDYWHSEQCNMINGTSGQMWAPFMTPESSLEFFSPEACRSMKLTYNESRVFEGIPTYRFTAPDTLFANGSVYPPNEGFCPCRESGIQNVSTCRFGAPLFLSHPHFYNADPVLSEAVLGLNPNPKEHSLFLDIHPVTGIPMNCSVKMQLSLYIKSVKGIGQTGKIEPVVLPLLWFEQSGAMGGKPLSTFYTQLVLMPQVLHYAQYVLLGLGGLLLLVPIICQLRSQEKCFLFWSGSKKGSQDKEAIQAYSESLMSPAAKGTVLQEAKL
Env fusion inh = inhibitors of HIV Env-mediated cell fusion; HeLa-JRFL Env/CEM21 cell fusion, luciferase; AID 651610; inhibition, % at 12.3 µM; hit rate 1.1% among 360,000;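 active = mean replicate inhibition score of at least 50 and every replicate individually at or above 50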;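 also: 0% = plate neutral controls and 100% = maraviroc near 300 nM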
Starred values were filed as active, the others as inactive; i = inactive; ? = inconclusive; · = not tested or not shown; [ ] = another dose, or the depositor's remark. Sampled rows, rich in hits. Any-hit rate of the full collection: about 1.9%.

SMILES	Rtt109 Vps75	SR-BI uptake up	Glyco luc inh	PglD DTNB	SR-BI DiI inh	Env fusion inh
COC(=O)C(C)N(C(=O)c1cccc(Cl)c1)c1c(C)cccc1C (stereo not given)	1	28	-2	-4	-28	5
COc1ccc(NC(=O)Nc2ccc3c(c2)C(=O)N([C@@H](C)CO)C[C@H](C)[C@H](CN(C)C(=O)NC2CCCCC2)OCCCC[C@H](C)O3)cc1	·	·	·	5	·	16[16.7 µM]
CCOC(=O)c1c2c(n(C)c1C)C(=O)C(=O)c1ccc(Br)cc1-2	-5	-51	-21	-5	51	-18
CCN1/C(=C/c2ccc3cc(C)ccc3[n+]2CC)Sc2cc(C)c(C)cc21	96*	-62	12	·	62	29
CCCN(CCC)c1nc(-c2ccccn2)nc2ccccc12	-4	-22	12	-9	22	71*
CCC(C)(C)c1ccc(OCCCC[n+]2ccccc2)c(C(C)(C)CC)c1	?	46	5	·	-46	77*
CCOc1cc(-c2cn(S(=O)(=O)c3cccc4nsnc34)nc2N)cc(OCC)c1OCC	6	-28	-10	4	28	66*
Fc1ccc(-c2cc3nc4c(c(N5CCOCC5)n3n2)CCCC4)cc1	4	-76	-5	-3	76*	·
COc1ccc(NC(=O)c2ccccc2[N+](=O)[O-])cc1	-7	18	1	-9	-18	·
O=C(NC[C@@H]1[C@H](c2ccccc2)[C@H](CO)N1CC1CCCC1)c1ccccc1	·	·	·	0	·	·
COc1cccc(CNc2ccc3[nH]c(=O)[nH]c3c2)c1OCc1ccc(F)cc1	7	16	0	-2	-16	8
C[C@@H]1CN([C@H](C)CO)C(=O)c2ccccc2-c2ccccc2CO[C@H]1CN(C)C(=O)Nc1cccc(C(F)(F)F)c1	·	·	·	-2	·	35[16.7 µM]
CCOC(=O)Cc1n[nH]c(=O)c2ccccc12	7	18	3	-4	-18	-7
C[C@H](CO)N1C[C@H](C)[C@@H](CN(C)C(=O)C2CCCCC2)OCCCC[C@H](C)Oc2ccc(NC(=O)Nc3ccc(C(F)(F)F)cc3)cc2C1=O	·	·	·	-5	·	-8[16.7 µM]
COc1cc(C(=O)Nc2ccc3c(c2)OCCO3)ccc1OC(F)F	12	-79	-3	3	79*	-130
COc1ccc([N+](=O)[O-])cc1NC(=O)Nc1cccc(Cl)c1	-2	-83	-5	·	83*	44
CCCNC(=O)C[C@H]1C[C@@H]2c3cc(NC(=O)Nc4ccc(F)cc4)ccc3O[C@@H]2[C@@H](CO)O1	·	·	·	2	·	7[16.7 µM]
CCOC(=O)OC[C@@H]1[C@@H]2NC(=O)N(C)[C@@]1(COCc1ccc(OC)cc1)Oc1ccccc12	·	·	·	·	·	-3[16.7 µM]
COC(=O)c1ccc(NC(=O)c2cccc(NC(=O)c3ccco3)c2)cc1	4	749*	-1	-2	i	10
C[C@@H]1CCCCO[C@@H](CN(C)C(=O)Nc2ccccc2)[C@H](C)CN([C@H](C)CO)C(=O)c2cc(NS(=O)(=O)c3ccc(F)cc3)ccc2O1	·	·	·	0	·	-121[16.7 µM]
C=CCn1c(SCc2c(C)noc2C)nc2ccccc2c1=O	-6	3	?	0	-3	62*
CC[C@]12c3[nH]c4ccc(Cl)cc4c3CCN1C(=O)[C@@H](CC(=O)NCc1ccc(OC)c(OC)c1)C[C@@H]2C(=O)N1CCN(C(=O)c2ccco2)CC1	-6	-78	1	-5	78*	2
O=C(Nc1ccc2c(c1)CCC2)C1CCCN(c2ncccn2)C1 (stereo not given)	2	-16	-1	0	16	-100
COc1ccccc1NCc1cc(=O)oc2c(C)c(O)ccc12	-5	-73	0	4	73*	5
COc1ccccc1C(=O)Nc1ccc(OCC(=O)N2CC(C)CC(C)C2)cc1 (stereo not given)	53*	-43	-3	2	43	·
SMILES	Rtt109 Vps75	SR-BI uptake up	Glyco luc inh	PglD DTNB	SR-BI DiI inh	Env fusion inh
COc1cc2c(cc1OC)C(c1ccccc1)N(C(=O)c1ccco1)CC2 (stereo not given)	3	-8	34*	4	8	9
Nc1ncnc2c1ncn2[C@@H]1O[C@H](CNS(=O)(=O)c2cc(S(=O)(=O)c3ccccc3)cs2)[C@@H](O)[C@H]1O	2	130*	3	3	-131	5
C[C@@H]1CN([C@H](C)CO)C(=O)c2cc(NS(=O)(=O)c3cccs3)ccc2O[C@H]1CN(C)Cc1ccc(C(F)(F)F)cc1	·	·	·	1	·	-22[16.7 µM]
CCN(CC)S(=O)(=O)c1ccc(NC(=O)Nc2cccc(C(F)(F)F)c2)cc1	-9	-15	-20	-1	15	96*
COc1ccc(/C=C2\Sc3ccc(C(=O)NC4CC4)cc3N(C)C2=O)cc1OC	5	-76	-5	1	76*	9
Cc1cccc2sc(NC(=O)CCNC(=O)c3ccco3)nc12	-2	-9	5	-5	9	·
O=C(N/N=C/c1cccnc1)c1cc(-c2ccccc2OCc2ccccc2)n[nH]1	-41	-46	41*	0	46	17
COc1ccc(S(=O)(=O)Nc2ccc3c(c2)C(=O)N([C@@H](C)CO)C[C@H](C)[C@H](CN(C)C(=O)NC(C)C)OCCCC[C@@H](C)O3)cc1	·	·	·	-4	·	68*[16.7 µM]
Cc1ccc(NC(=S)Nc2cccc3cnccc23)cc1C	-1	-75	-7	-1	75*	19
CN1[C@H](C(=O)NC2Cc3ccccc3C2)[C@@H](CO)[C@@H]2Cn3c(ccc(-c4ccccc4)c3=O)[C@@H]21	·	·	·	5	·	·
COc1ccccc1C#Cc1ccc([C@H]2[C@@H](C#N)N(C(=O)C3CCC3)[C@H]2CO)cc1	·	·	·	3	·	-1[16.7 µM]
O=C(CNc1cccc2ccccc12)N/N=C/C(Br)=C/c1ccccc1	1	-4	31*	-1	4	·
CCCc1nc2ccc(NC(=O)NCCC(=O)OCC)cc2c(=O)n1Cc1ccc(Cl)cc1	7	-72	-1	-2	72*	-18
COc1cc(OC)cc(-c2cc3cc(F)ccc3cn2)c1	5	-74	-3	1	74*	30
O=C(CC1C[C@H](C(=O)N2CCOCC2)[C@@]2(CCC3CCCC3)c3[nH]c4ccccc4c3CCN2C1=O)NCc1cccc(C(F)(F)F)c1 (stereo not given in full)	-10	107*	4	0	-107	16
O=C(O)c1cc([N+](=O)[O-])ccc1N1CCCCC1	11	55	3	·	-55	-67
